An excerpt weighted towards active compounds, which were near 2% of everything screened.
T cruzi inh: T. cruzi replication inhibition | AID 1885 | T. cruzi beta-gal in NIH3T3, luminescence, 90 h | inhibition, % (concentration not given with the values) | hit rate 1.4% among 300,000;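 active means mean inhibition across valid replicates above about 55%, limit read from the data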;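 further: signal also drops with host cell toxicity which is not excluded here; 0% = plate median of DMSO wells and 100% = zero luminescence signal; higher percent means less beta-gal luminescence so fewer parasites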
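Read-out: Parasite load inhibition, % | Test system: Mouse NIH/3T3 fibroblasts infected with β-gal-expressing T. cruzi Tulahuen C4 | Amount: 5,000 cells/well | Medium: DMEM, 2% fetal bovine serum | Signal: GalScreen β-gal luminescence, detergent lysis, 60 min | Timing: 3 h attach, ≥90 h co-culture | Also added: Tulahuen C4 trypomastigotes, 5000/well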
AI-2 QS modul: modulators of Vibrio harveyi AI-2 quorum sensing system | activity change, % at 7.5 µM | hit rate 0.4% among 300,000 | Vibrio harveyi JMH597 AI-2 luminescence/OD600 ratio, 9 h; active compounds read low; strain lacks LuxN and CqsS sensors; 0 = neutral-control median; in the data active means activity change below about -75%, passing the limit was not always enough;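 further: luminescence divided by OD600 gain over 9 h not by final OD600 alone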
ARNT TACC3 PPI: ARNT/TACC3 interaction disruption; Q9Y6A5; AlphaScreen His-ARNT PAS-B/GST-TACC3 binding, luminescence; TACC3 fragment carries E629A point mutation; inhibition, % at 9.99 µM; hit rate 0.66% among 390,000;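 active means mean inhibition of replicates at least 50% and at least half of replicates each reaching 50%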;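 further: 0% = complete ARNT plus TACC3 wells and 100% = ARNT alone without TACC3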
HIF act: HIF pathway transcriptional activation | activation, % at 7.5 µM (by protocol) | hit rate 0.32% among 300,000 | U2OS HRE-luciferase reporter, luminescence; normalized: DMSO 0%, desferrioxamine 100%;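 active means mean activation of at least 10% of the iron chelator positive control signal, with at least half of replicates also reaching 10%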
Numbers without * were called inactive; x = no result shown; + = active, no number.

SMILES	T cruzi inh	AI-2 QS modul	ARNT TACC3 PPI	HIF act
O=C(Nc1nnc(C2=COCCO2)o1)c1cccc(F)c1	0	32	40	0
COc1ccc(N2CCN(C(CNS(=O)(=O)c3cc(F)ccc3F)c3cccnc3)CC2)cc1 (stereo not given)	70*	31	12	0
Cc1ccc(Cl)cc1NC1=C/C(=N\S(=O)(=O)c2cccs2)c2ccccc2C1=O	61*	13	9	-3
Oc1ccc(N2CCN(c3ncnc4sc(-c5ccccc5)cc34)CC2)cc1	58*	8	0	1
C[C@@H]1CN([C@@H](C)CO)C(=O)c2cc(NC(=O)NC3CCCCC3)ccc2O[C@@H](C)CCCCO[C@H]1CN(C)C(=O)Cc1ccccc1	x	x	3	x
O=S(=O)(Nc1ccc(S(=O)(=O)Nc2ccccc2)cc1)c1ccccc1	7	16	-5	0
CN1CCN(C(=O)C[C@H]2CC[C@@H](NC(=O)c3ccc4c(c3)OCO4)[C@@H](CO)O2)CC1	x	x	-3	x
COc1ccc(CNC(=O)C[C@@H]2C[C@@H]3c4cc(NC(=O)CN(C)C)ccc4O[C@@H]3[C@@H](CO)O2)cc1	x	x	-4	x
O=C(NCc1ccccc1)[C@H]1N[C@H]2c3cccc(=O)n3C[C@H]2[C@@H]1CO	x	x	-2	x
CN=c1c([N+](=O)[O-])nn(-c2ccc3c(c2)OCCO3)n1O	61*	90	-10	1
CCC(Sc1nc(C)cc(=O)[nH]1)C(=O)Nc1sc2c(c1C#N)CCCC2 (stereo not given)	-18	11	8	23*
O=C(NCC(c1cccs1)N1CCOCC1)c1cccc([N+](=O)[O-])c1 (stereo not given)	-23	19	-3	-1
Cc1cccc(OCc2nnc(SCC(=O)N3CCCCC3)o2)c1	4	25	-15	-1
Cc1cccc(-n2nnnc2SCC(=O)c2cc(C)n(CC3CCCO3)c2C)c1 (stereo not given)	14	26	-5	1
CNC[C@H]1Oc2ncc(-c3ccc(C)cc3)cc2C(=O)N([C@@H](C)CO)C[C@H]1C	x	x	27	x
COc1ccc(-c2csc3ncnc(N4CCN(S(=O)(=O)c5ccc(C)c(C)c5)CC4)c23)cc1	55*	23	-3	-2
COc1cccc(CN2CCC(n3nccc3NC(=O)CCCc3ccccc3)CC2)c1	31	-81*	-6	-1
CSc1ccc(CN(C)CCc2ccccn2)cc1	59*	7	-3	-3
Cc1cc(C)c2c(N)c3ccccc3nc2n1	40	17	2	20*
CCOC(=O)C1CCCN(Cc2ccc(OCc3ccccc3)cc2)C1 (stereo not given)	62*	-64	-9	-18
COc1ccc(N2CCN(c3cc(C)c4ccc(O)cc4n3)CC2)cc1	4	2	-1	0
CC(C)CC#Cc1ccc2c(c1)O[C@@H](CN(C)C(=O)c1ccccn1)[C@@H](C)CN([C@@H](C)CO)S2(=O)=O	x	x	1	x
Cc1ccc(SCC(=O)N2CC(C)OC(C)C2)cc1 (stereo not given)	-9	19	-3	0
C[C@@H]1CN([C@H](C)CO)C(=O)c2cc(NC(=O)CCCN(C)C)ccc2O[C@@H](C)CCCCO[C@@H]1CN(C)CC1CCCCC1	x	x	3	x
CC(C)c1ccc(CNc2ccc3c(c2)ncn3C)cc1	16	-79*	22	2
SMILES	T cruzi inh	AI-2 QS modul	ARNT TACC3 PPI	HIF act
CN(C)C(=O)C[C@@H]1CC[C@H]2[C@@H](COC[C@H](O)CN2CC2CCCC2)O1	x	x	-11	x
CCCCNc1c(-c2ccc(SC3CCCCC3)c(OC)c2)nc2ccc(Cl)cn12	70*	9	0	-1
O=C1C=C(NCCc2cc(Br)c(O)c(Br)c2)C(=O)c2ncccc21	x	x	64*	x
C/C(=N\NC(=O)c1cc(Cl)ccc1O)c1ccc(Br)s1	-18	0	-3	1
Clc1ccccc1CN(Cc1ccccc1)C(c1cccs1)c1nnnn1C1CCCC1 (stereo not given)	35	x	0	0
C[C@@H]1CN([C@@H](C)CO)C(=O)Cc2cc(N(C)C)ccc2O[C@H]1CN(C)C(=O)Nc1cccc2ccccc12	x	x	11	x
Cc1cc(C)c(S(=O)(=O)/N=C2/C=C(SCC(=O)O)C(=O)c3ccccc32)cc1C	x	x	74*	x
Cc1ccc(S(=O)(=O)N(CC(=O)Nc2ccc(Cl)c([N+](=O)[O-])c2)C2CCCCC2)cc1	59*	24	-10	-1
C[C@@H]1CN([C@@H](C)CO)C(=O)c2cc(NC(=O)C3CCCCC3)ccc2O[C@@H](C)CCCCO[C@H]1CN(C)Cc1ccc(C(F)(F)F)cc1	x	x	2	x
COC(=O)NC(=S)Nc1ccc(Oc2ccc(Cl)cc2)c(Cl)c1	74*	9	-3	0
O=C(CSc1ccc2nnc(-c3ccccn3)n2n1)Nc1nccs1	-6	9	60*	0
O=C(C[C@H]1C[C@H]2c3cc(NC(=O)CC4CC4)ccc3O[C@H]2[C@@H](CO)O1)NCc1cccc(F)c1	x	x	-3	x
CC(C)c1cc(C(=O)N2CCCC(CCC(=O)NCc3ccccc3F)C2)n(C)n1 (stereo not given)	8	34	-1	0
CCNC(=O)C[C@@H]1CC[C@@H]2[C@H](COC[C@@H](O)CN2C(=O)C2CC2)O1	x	x	-3	x
Cc1noc(C)c1NC(=O)N(C)C[C@@H]1OCc2ccccc2-c2ccccc2C(=O)N([C@H](C)CO)C[C@@H]1C	x	x	-4	x
COc1ccc(-c2cc(C3CCN(Cc4ccc([N+](=O)[O-])cc4)CC3)[nH]n2)cc1	85*	12	x	0
O=C(/C=C/c1cccc(F)c1)NC1CCN(Cc2ccccc2)CC1	55*	17	2	1
O=C(O)CSc1cc(NS(=O)(=O)c2ccc(Cl)cc2)c2ccccc2c1O	-2	34	48*	0
CCN1[C@@H]2c3ccc(C4=CCCCC4)c(=O)n3C[C@H]1[C@H](CO)[C@H]2C(=O)N1CCc2ccccc2C1	x	x	5	x
CC(C)CC(=O)O/N=C1\C(=O)N(Cc2ccc(Cl)cc2)c2ccc([N+](=O)[O-])cc21	58*	40	x	-1
C[C@H]1CCCCO[C@@H](CN(C)C(=O)Nc2ccc3c(c2)OCO3)[C@@H](C)CN([C@@H](C)CO)C(=O)c2cc(NC(=O)NC3CCCCC3)ccc2O1	x	x	7	x
c1ccc(-c2nc(N3CCN(c4ccccc4)CC3)nc(-n3ccnc3)n2)cc1	60*	16	8	0
Cc1cc(C)c2nc(NNC(=O)c3ccc(S(=O)(=O)N4CCCC(C)C4)cc3)sc2c1 (stereo not given)	61*	91	19	26*
COc1ccc(C2NC(=S)NC3=C2N2CCC3CC2)cc1 (stereo not given)	-19	x	+	0
O=C(CCc1nnc(CCCCc2ccccc2)o1)NCCc1cccnc1	60*	23	-3	0
COc1ccc2c(c1)sc(=NC(=O)CS(=O)(=O)c1ccc(F)cc1)n2C	63*	7	-2	0
